Data as given in paper PMC6344890 (Journal of medicinal chemistry, 2018).
Blank lines part the entries; values can stand above or below the molecule they belong to.

Tests used:
PC12 cells [1] = assay: Oxygen glucose deprivation; type: cell-based; settings: PC12-OGD primary assay, 1, 10, 25 μM
Summary of the method: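 PC12 cells (passage 12–14, undifferentiated) were plated overnight in serum-containing DMEM/F12. They were deprived of glucose and oxygen for 1.5 h (glucose-free HBSS, argon, 37 °C). The medium was then replaced with growth medium containing test compound (1, 10, 25 µM) or DMSO for 24 h. MTT (0.5 mg/mL) was added for 4 h and dissolved in DMSO, with absorbance read at 540 nm. Viability is % change versus vehicle control; mean ± SEM, n = 3, triplicate experiments; ANOVA with Dunnett's test.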

delta opioid receptor = delta opioid receptor (Homo sapiens, UniProt P41143); assay: Psychoactive Drug Screening Program binding, delta opioid receptor; settings: PDSP
[2] = tested on: benzodiazepine (BZP) rat brain site; assay: Psychoactive Drug Screening Program binding, benzodiazepine; settings: PDSP
PC12 cells [3] = assay: LC-MS/MS study of cell permeability; type: in vitro ADME; settings: 25 μM, 24 h, control and OGD-treated PC12 cells
Summary of the method: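 PC12 cells (1×10^6) were given 1.5 h OGD under argon at 37 °C, or kept without OGD on a control plate. They were then exposed to 25 µM test compound or vehicle for 24 h. Medium was collected, and cytosol was taken by lysis in HEPES/NP-40 buffer for 15 min at 0 °C and centrifuged. Samples were diluted in 2% formic acid and spiked with an analogue internal standard. Analysis was positive-ESI UPLC-MS/MS, with MRM peak areas normalised to the internal standard.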

male C57BL/6 mice = assay: Step-through passive avoidance; type: in vivo; settings: scopolamine 1 mg/kg ip 30 min prior to training alone (negative control); vehicle-treated 270 ± 29 s; mean ± SEM
PC12 cells [4] = assay: OGD neuroprotection concentration response, PrestoBlue; type: cell-based; settings: 50 μM, OGD-exposed PC12 cells
Summary of the method: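 Undifferentiated PC12 cells (passage 12–14) were plated overnight in DMEM/F12 with 5% FBS and 5% HS. They were given 1.5 h OGD in glucose-free HBSS under argon at 37 °C. Fresh growth medium with test compound (0.1, 1, 5, 10, 25, 50 µM) or DMSO followed, for 24 h at 37 °C. PrestoBlue (10%) was added for 30 min, and fluorescence was read at 560/590 nm. Results are % change versus vehicle control; non-OGD plates were included.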

sGC signaling = assay: PC12-OGD assay with co-incubation of the sGC inhibitor ODQ, MTT readout; type: cell-based; settings: ODQ 10 μM
Summary of the method: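 This was the PC12 OGD protocol (90 min glucose-free HBSS under argon at 37 °C, then 24 h in growth medium with test compound), with ODQ (10 µM) co-incubated. Viability was read by MTT (0.5 mg/mL, 4 h, DMSO-solubilised, 540 nm) relative to vehicle control. Mean ± SEM, n = 3, duplicate experiments; one-way ANOVA with Dunnett's test.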

[5] = tested on: GABAA, serotonin receptors, dopamine receptors, and muscarinic and nicotinic acetylcholine receptors; assay: Psychoactive Drug Screening Program radioligand binding panel; settings: PDSP, Supplementary Table 2
hERG = hERG (Homo sapiens, UniProt Q12809); assay: Psychoactive Drug Screening Program hERG binding; settings: PDSP
[6] = Reactivity analysis with N-acetyl cysteine, HPLC-PDA; type: physicochemical; settings: 250 μM compound, N-acetyl cysteine 5 mM, PBS 50 mM pH 7.4, 37 °C, 2 and 12 h
Summary of the method: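 Test compound (250 µM) or N-ethylmaleimide (250 µM) was incubated with or without N-acetylcysteine (5 mM) in 50 mM PBS, pH 7.4, at 37 °C. Aliquots were taken at 2 and 12 h and analysed by HPLC-PDA. Peak areas at each analyte's UV λmax gave the relative abundance of remaining starting material.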

PC12 cells [7] = assay: NO production as NO2− in the primary assay; type: cell-based
[8] = type: in vivo; settings: 20 mg/kg ip or po, mice
CREB phosphorylation = assay: pCREB:tCREB ratio in forebrain by ELISA; type: in vivo, mice; settings: 5a alone 20 mg/kg ip or po, 1, 2 or 12 h

hERG, sequence (Q12809 whole entry): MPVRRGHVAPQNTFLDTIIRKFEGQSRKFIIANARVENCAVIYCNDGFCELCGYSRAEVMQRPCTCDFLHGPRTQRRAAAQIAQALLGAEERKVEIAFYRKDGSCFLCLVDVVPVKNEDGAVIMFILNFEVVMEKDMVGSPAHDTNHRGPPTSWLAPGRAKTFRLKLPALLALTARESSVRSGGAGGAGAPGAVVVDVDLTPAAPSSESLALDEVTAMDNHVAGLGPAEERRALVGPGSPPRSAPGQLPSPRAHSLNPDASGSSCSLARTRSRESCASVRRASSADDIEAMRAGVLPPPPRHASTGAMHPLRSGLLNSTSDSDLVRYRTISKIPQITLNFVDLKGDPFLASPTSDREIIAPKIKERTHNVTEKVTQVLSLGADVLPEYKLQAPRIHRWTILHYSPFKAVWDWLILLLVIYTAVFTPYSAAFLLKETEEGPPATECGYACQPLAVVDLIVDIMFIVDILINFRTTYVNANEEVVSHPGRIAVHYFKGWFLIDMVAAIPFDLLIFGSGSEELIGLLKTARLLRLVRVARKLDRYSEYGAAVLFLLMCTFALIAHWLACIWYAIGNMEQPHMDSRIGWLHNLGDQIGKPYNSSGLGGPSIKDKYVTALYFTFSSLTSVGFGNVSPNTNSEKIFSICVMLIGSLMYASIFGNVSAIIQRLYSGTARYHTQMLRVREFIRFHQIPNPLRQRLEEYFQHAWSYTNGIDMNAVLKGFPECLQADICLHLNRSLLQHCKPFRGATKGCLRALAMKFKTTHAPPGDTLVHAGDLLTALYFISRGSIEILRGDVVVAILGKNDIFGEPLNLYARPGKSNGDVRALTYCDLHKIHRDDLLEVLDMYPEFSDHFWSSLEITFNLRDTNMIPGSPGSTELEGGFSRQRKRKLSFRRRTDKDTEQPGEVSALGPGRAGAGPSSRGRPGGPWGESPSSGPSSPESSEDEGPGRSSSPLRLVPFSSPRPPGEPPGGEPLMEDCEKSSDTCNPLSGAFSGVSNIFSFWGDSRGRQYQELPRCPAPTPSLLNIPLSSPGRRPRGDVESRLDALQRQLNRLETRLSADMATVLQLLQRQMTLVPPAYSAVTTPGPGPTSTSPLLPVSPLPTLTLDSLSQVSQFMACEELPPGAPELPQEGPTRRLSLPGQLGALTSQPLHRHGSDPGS
delta opioid receptor, sequence (P41143 whole entry): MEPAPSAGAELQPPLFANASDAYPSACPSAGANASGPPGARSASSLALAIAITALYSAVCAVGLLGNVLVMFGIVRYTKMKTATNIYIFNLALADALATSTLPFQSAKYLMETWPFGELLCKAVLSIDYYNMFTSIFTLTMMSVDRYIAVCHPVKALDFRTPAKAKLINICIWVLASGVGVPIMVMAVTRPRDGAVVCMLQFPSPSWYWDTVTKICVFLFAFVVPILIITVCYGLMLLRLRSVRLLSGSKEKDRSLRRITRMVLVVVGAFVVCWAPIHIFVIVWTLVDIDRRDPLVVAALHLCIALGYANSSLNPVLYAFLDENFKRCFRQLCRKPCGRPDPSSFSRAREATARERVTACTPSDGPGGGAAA

inhibition of binding at the delta opioid receptor (delta opioid receptor): significantly inhibited binding
inhibition of binding at the benzodiazepine (BZP) rat brain site [2]: significantly inhibited binding
distribution between media (supernatant) and cytosol (PC12 cells [3]): found in greatest amounts in the cytosol
Structure (SMILES): [2H]C1([2H])CC(C)CC([2H])([2H])N1Cc1no[n+]([O-])c1-c1ccc(F)cc1 [Furoxan 7a, 3-(4-Fluorophenyl)-4-((4-methylpiperidin-1-yl-2,2,6,6-d4)methyl)-1,2,5-oxadiazole 2-Oxide]
neuroprotection (in words) (PC12 cells [1]): no neuroprotective effects

reactivity with excess thiol [6]: negligible reactivity
distribution between media (supernatant) and cytosol (PC12 cells [3]): found in greatest amounts in the cytosol
presence in forebrain and plasma after 12 h [8]: detectable levels after 12 h
Structure (SMILES): CC1CCN(Cc2no[n+]([O-])c2-c2ccc(F)cc2)CC1 [Furoxan 5a, 3-(4-Fluorophenyl)-4-((4-methylpiperidin-1-yl)methyl)-1,2,5-oxadiaozle 2-Oxide]
neuroprotection (in words) (PC12 cells [1]): noticeable neuroprotective activity
toxicity at the highest concentration tested (PC12 cells [4]): no toxicity was observed
neuroprotective effects on co-incubation with ODQ (sGC signaling): completely blocked
interference with radioligand binding, receptor panel [5]: does not interfere with binding of any radioligands for all receptors screened
hERG binding (hERG): No hERG binding was observed
NO production in the form of NO2− (PC12 cells [7]): negligible NO production
effect on pCREB (pCREB:tCREB ratio), forebrain (CREB phosphorylation): no effect on pCREB was observed

Second part, the molecule before the results:

Structure (SMILES): CN1[C@@H]2C[C@@H](OC(=O)[C@H](CO)c3ccccc3)C[C@H]1[C@@H]1O[C@@H]12 [Scopolamine]
latency to enter the dark compartment 24 h after training (male C57BL/6 mice): 63.5 ± 30 s

Structure (SMILES): CC1CCN(Cc2no[n+]([O-])c2-c2ccc(OC(F)F)cc2)CC1 [Furoxan 5d, 3-(4-(Difluoromethoxy)phenyl)-4-((4-methylpiperidin-1-yl)-methyl)-1,2,5-oxadiazole 2-Oxide]
neuroprotection (in words) (PC12 cells [1]): noticeable neuroprotective activity

Structure (SMILES): CCN1C(=O)C=CC1=O [NEM, N-ethylmaleimide, reference compound]
reactivity with excess thiol [6]: complete reaction

Structure (SMILES): CC1CCN(Cc2no[n+]([O-])c2-c2ccc(Br)cc2)CC1 [Furoxan 5c, 3-(4-Bromophenyl)-4-((4-methylpiperdin-1-yl)methyl)-1,2,5-oxadiazole 2-Oxide]
neuroprotection (in words) (PC12 cells [1]): noticeable neuroprotective activity
